Shown are actives, neighbours in structure and some others; about 3% of the full set was active somewhere.
SENP1 inh: inhibitors of human SENP1 SUMO protease catalytic domain; Q9P0U3; recombinant SENP1 catalytic domain, CyPet-SUMO1-YPet FRET cleavage; inhibition, % at 10 µM; 360,000 compounds, 0.21% hits; AID 624204;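 active = inhibition at least 30% at 10 µM, raw YFP signal under a set limit, fluorescence ratio 0.5 to 1.5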
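Test system: recombinant human SENP1 catalytic domain, His6-tagged / Medium: pH 8 Tris buffer with EDTA, NaCl, BME, BSA, NP40, catalase / Also added: SUMO1 FRET substrate flanked by Cypet and Ypet, 25 nM / Times: 50 min reaction at room temperature / Signal: FRET, CFP and YFP emission / Control set: no-enzyme low control and enzyme-plus-DMSO high control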
Granule exo inh: lytic granule exocytosis inhibition | AID 651702 | inhibition, % at 10 µM | 360,000 compounds, 0.66% hits | TALL-104 LAMP-1 surface exposure, flow cytometry; cells stimulated with thapsigargin and PMA;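 active = inhibition above about 55%, limit read from the data; inconclusive = no clear call, values can overlap the other calls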
Myeloid diff MLP: compounds promoting myeloid differentiation | ER-HoxA9 myeloid progenitors, lysozyme-GFP differentiation, flow cytometry | calls only at 10 µM | 360,000 compounds, 1% hits | AID 624256;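 active = normalized GFP-positive differentiation at or above the plate's own cutoff, the solvent-only control mean plus 3 SD; inconclusive = no clear call, values can overlap the other calls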;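 note: cells exposed to compound for four days before flow analysis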
H9c2 protect: protects H9c2 cardiomyocytes from peroxide injury; H2O2 injury protection, ATPLite, 2 h; protection from H2O2 cell death, % at 20 µM; 360,000 compounds, 0.63% hits;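 active = compounds giving at least 50% protection of heart cells from peroxide-induced death in the single-dose screen, raw or plate-pattern-corrected value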
Pemphigus Ab inh: human desmoglein-3 autoantibody binding inhibition | P32926 | DSG3-coupled beads, scFv-anti-DSG3-GFP binding, flow cytometry; stronger effect = lower value | binding (percent of control), % at 10 µM | 310,000 compounds, 0.48% hits | AID 588358;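 active = binding more than 3 SD below its plate's average and above zero; inconclusive = below that plate limit but binding exactly zero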;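 note: hits lower antibody fragment binding to DSG3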
Target sequence (P32926 whole entry, looked up, the tested form may be a part): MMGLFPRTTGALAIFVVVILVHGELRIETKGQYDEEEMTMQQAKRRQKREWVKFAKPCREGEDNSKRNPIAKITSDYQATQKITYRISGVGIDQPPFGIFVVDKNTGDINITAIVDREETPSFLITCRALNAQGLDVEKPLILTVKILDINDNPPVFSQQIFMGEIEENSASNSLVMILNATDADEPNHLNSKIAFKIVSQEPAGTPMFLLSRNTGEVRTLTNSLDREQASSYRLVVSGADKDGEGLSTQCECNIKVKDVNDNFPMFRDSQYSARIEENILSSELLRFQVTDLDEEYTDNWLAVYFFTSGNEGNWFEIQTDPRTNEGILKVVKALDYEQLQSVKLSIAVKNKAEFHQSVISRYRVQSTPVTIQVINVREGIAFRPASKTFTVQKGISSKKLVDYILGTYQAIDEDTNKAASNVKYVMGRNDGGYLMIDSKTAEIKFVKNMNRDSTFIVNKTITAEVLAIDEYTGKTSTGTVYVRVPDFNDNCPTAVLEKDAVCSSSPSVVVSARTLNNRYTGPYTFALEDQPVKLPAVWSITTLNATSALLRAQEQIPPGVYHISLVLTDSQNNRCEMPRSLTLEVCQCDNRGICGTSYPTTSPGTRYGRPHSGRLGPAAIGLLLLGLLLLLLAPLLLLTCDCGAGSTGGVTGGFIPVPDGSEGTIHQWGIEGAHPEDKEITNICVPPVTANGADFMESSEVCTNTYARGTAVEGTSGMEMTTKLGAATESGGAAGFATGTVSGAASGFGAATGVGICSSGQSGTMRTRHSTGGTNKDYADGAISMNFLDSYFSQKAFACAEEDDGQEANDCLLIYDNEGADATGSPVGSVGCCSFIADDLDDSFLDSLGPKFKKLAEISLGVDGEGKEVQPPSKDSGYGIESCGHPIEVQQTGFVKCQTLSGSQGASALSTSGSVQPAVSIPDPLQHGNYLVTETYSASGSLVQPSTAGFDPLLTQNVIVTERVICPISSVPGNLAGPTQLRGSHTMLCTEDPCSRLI
HNF4A DNA FP: change in binding of human HNF4 alpha to DNA | P41235 | HNF4a-FITC DNA binding, fluorescence polarization, 1 h | activity change, % at 10 µM | 360,000 compounds, 0.3% hits; in the data active = activity change above about 30%, passing the limit was not always enough
Of the large screens only hits and unclear results are named; the others gave an inactive call; ! = not active in a repeat.

CCCCn1c(O)c(/C=C/C=C/C=Nc2ccccc2)sc1=S	HNF4A DNA FP 51
N#CC(C#N)=Cc1cccn1-c1ccc(C(=O)O)cc1	none
O=c1[nH]c(Sc2ccc([N+](=O)[O-])cc2[N+](=O)[O-])nc2ccccc12	Granule exo inh 90
Cc1cccc(NC(=O)c2ccc(-n3cncn3)c([N+](=O)[O-])c2)c1	none
CCCn1c(SCC(=O)N2c3ccccc3CC2C)n[nH]c1=O (centres undefined)	none
O=C(c1ccc(N2CCOCC2)c([N+](=O)[O-])c1)N1CCCC(C(F)(F)F)C1 (centres undefined)	none
Cc1ccc(S(=O)c2ccc([N+](=O)[O-])c3nonc23)cc1 (centres undefined)	Granule exo inh 101
CCCCc1ccc(-c2csc(/C(C#N)=C\c3ccco3)n2)cc1	Myeloid diff MLP active
CN1CCN(NC(=O)c2cn(-c3ccccc3)nc2-c2ccc(OC(F)F)cc2)CC1	none
N#CC1=C(N)Oc2c(ccc3cccnc23)C1c1cccnc1 (centres undefined)	Myeloid diff MLP inconclusive, H9c2 protect 83 (no result: Pemphigus Ab inh)
Cn1c(C(=O)Nc2ccc3c(c2)OCO3)cc2c(=O)n(C)c3ccccc3c21	Myeloid diff MLP inconclusive
COC(=O)N/N=C/c1c(C)c(C(=O)c2ccc(F)cc2)n2ccccc12	none
O=C(COc1ccc(Cl)cc1)NCCNC(=O)c1ccccn1	HNF4A DNA FP 55
Cc1ccc(-c2nnn(CC(=O)N(CC(=O)NC3CCCC3)c3cnc4ccccc4c3)n2)o1	Myeloid diff MLP active
CC1CCC(C#N)(N(C)C(=O)CSc2nnc(C3CC3)n2C2CC2)CC1 (centres undefined)	none
Cc1nc(SCc2ccc(F)cc2)n[nH]1	none
CC(C)NC(=O)C(=O)Nc1cc2c3c(c1)C(C)C(=O)N3CCC2 (centres undefined)	Pemphigus Ab inh inconclusive
CCc1ccc2[nH]c3nc(N/N=C/c4ccc(O)cc4O)nnc3c2c1	none
Cc1cccc(N2CCC(N3CCN(C4CCCCC4)C(CCO)C3)CC2)c1C (centres undefined)	none
N#C/C(=C/c1ccc(F)cc1)S(=O)(=O)c1ccccc1	none
N#C/C(=C\c1ccc(O)c(O)c1)C(=O)c1ccc(O)c(O)c1	H9c2 protect 63.9
CCCCOC(=O)CSc1nc(N)c(C#N)c(-c2ccc(OC)cc2)c1C#N	Pemphigus Ab inh -28.5
Cn1cc(C2=C(c3ccc(Cl)cc3Cl)C(=O)NC2=O)c2ccccc21	Myeloid diff MLP active
CCOP(=O)(OCC)/C(=N/OC(=O)c1ccc(OC)cc1)C(N)=O	Granule exo inh 70 (no result: Pemphigus Ab inh)
Cc1cc(-c2nnc(SCC(=O)NC3CC3)n2C(C)C)cs1	none
O=C(Nc1cccc(-c2nc3ncccc3o2)c1)c1sc2cc(Cl)ccc2c1Cl	HNF4A DNA FP 175.6
CCOC(=O)C(NC(=O)Nc1ccc(Cl)cn1)(Oc1ccccc1)C(F)(F)F (centres undefined)	none
COC(=O)c1ccccc1S(=O)(=O)N(Cc1ccco1)Cc1cc2cc(OC)ccc2[nH]c1=O	H9c2 protect 59
Cc1ccc(C(=O)Nc2cccc(C(F)(F)F)c2)cc1Nc1cncnc1	Myeloid diff MLP active!
CSCC[C@H](NC(=O)Nc1cccc(Br)c1)C(=O)O	Myeloid diff MLP active
Cc1cn([C@H]2C[C@H](O)[C@@H](CCC(=O)NCc3cccc4ccccc34)O2)c(=O)[nH]c1=O	none (no result: Pemphigus Ab inh)
O=C(Nc1cccc(-c2nc3ncccc3o2)c1)c1cc2ccccc2o1	none (no result: Pemphigus Ab inh)
CCN(CC)CCn1c2c(c(SCC(=O)Nc3ccc(C(C)C)cc3)nc1=O)CCCC2	none
Cc1ccnc(SCc2ccc(C(=O)O)cc2)n1	HNF4A DNA FP 69
COc1cc(NS(=O)(=O)c2c(C)[nH]c(C)c2C(=O)N2CCCCC2)cc(OC)c1OC	none
Cc1ccc(N=C(N)N=C(N)N)cc1	Myeloid diff MLP active
CN(C)CCCNc1ccc(-c2nn(C)c(=O)c3ccccc23)cc1[N+](=O)[O-]	none
c1ccc(OC2CCCCC2N2CCOCC2)cc1 (centres undefined)	none
NC(=S)N/N=C\c1c2ccccc2cc2ccccc12	Granule exo inh 64.6
O=C(Nc1nc(-c2ccccc2)c(C(=O)c2ccccc2)s1)c1ccc(S(=O)(=O)N2CCCC2)cc1	Pemphigus Ab inh -1.0
O=C(O)c1ccc(CS(=O)(=O)c2c(Cl)cccc2Cl)o1	none
NS(=O)(=O)OCC(Cc1ccccc1)N1C(=O)c2ccccc2C1=O (centres undefined)	none
O=C(NN1C(=O)/C(=C/c2cccc(O)c2)SC1=S)c1ccccc1O	none
COC(=O)[C@H](CC(C)C)NS(=O)(=O)c1ccc(F)cc1Br	none
Cc1ccc(C(=O)N(CC(=O)NC2CCCC2)Cc2cccs2)s1	Pemphigus Ab inh 76.1
C[C@@H]1CN([C@@H](C)CO)C(=O)CCCn2nncc2CO[C@H]1CN(C)C(=O)OCc1ccccc1	none
O=C(CNC(=O)c1ccc2ccccc2c1)NC1CCCCC1	none (no result: Pemphigus Ab inh)
Cc1[nH]n(-c2ccccc2)c(=O)c1/C=N/N1C(=O)c2ccc3c4c(ccc(c24)C1=O)CC3	H9c2 protect 65
COc1cccc(OCc2cc(/C=N/Nc3ccc(C(=O)O)cc3)ccc2OC)c1	Pemphigus Ab inh 61
CCN1C(=O)Nc2cccc3cccc1c23	none
CCc1ccc(NC(=S)N2CCCC(C(F)(F)F)C2)cc1 (centres undefined)	none
CC(C)COP(=O)(OCC(C)C)C(Nc1ccccc1)c1ccc2c(c1)OCO2 (centres undefined)	H9c2 protect 67
CC1CCC(NS(=O)(=O)c2ccc(Cl)nc2)CC1 (centres undefined)	none
Cc1c(NC(=O)COC(=O)c2ncc(Cl)c(Cl)c2Cl)c(=O)n(-c2ccccc2)n1C	none
CCSc1nc(COC(=O)NC)c(COC(=O)NC)n1C	Myeloid diff MLP active
N#Cc1ccc(/C=C\c2nccc3c2[nH]c2ccccc23)cc1	Granule exo inh 72
Cc1ccc(CS(=O)(=O)c2ncc(Cl)c(C(=O)Nc3nnc(C(C)C)s3)n2)cc1	Myeloid diff MLP inconclusive
CC(NC(=O)C1CCN(S(=O)(=O)c2cccc3cccnc23)CC1)c1ccccc1 (centres undefined)	Myeloid diff MLP active
COc1ccc(C(=O)C=CNNC(=O)c2ccc(Cl)cc2)cc1	none
O=C1C2C3C=CC(C3=C3CCCCC3)C2C(=O)N1c1ccccc1 (centres undefined)	Granule exo inh 79.9
